# HCT116 bCat-KO = beta-catenin-lacking colon tumor cell growth suppression; HCT116 beta-catenin knockout viability, CellTiter-Glo, 60 h; active compounds read low; viability, % at 10 µM; hit rate 1.5% among 140,000; AID 818;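 active = viability at or under a set limit, the compound median less 4 SD, cut at about 6% in these data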;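 also: 0% = Hyamine 1622 control at 20 µM and 100% = untreated cell control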
# PTEN del growth = growth suppressors of cells with PTEN tumor suppressor deletion; HCT116 PTEN-null viability, CellTiter-Glo, 60 h; active compounds read low; viability, % at 10 µM; hit rate 1.2% among 140,000; AID 827;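 active = viability at or below a set limit, 4 SD under the median of all tested compounds, cut at about 3.7% in these data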;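 also: PTEN knockout HCT116 line with beta catenin targeted HCT116 as companion control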
# H69AR growth 86K = growth inhibitors of human H69AR lung tumor cells; H69AR lung tumor viability, ATP luminescence, 72 h; active compounds read low; viability, % at 10 µM; hit rate 6% among 85,000;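 active = viability at or below 40%; inactive = viability above 40%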;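 also: multidrug resistant small cell line overexpressing MRP-1 efflux transporter; 100% = mean luminescence of untreated control wells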
# Lung fibro prol = blocks proliferation of human lung fibroblasts; viability, % at 10 µM; AID 719; LL 47 human lung fibroblast viability, ATP luminescence; active compounds read low; hit rate 1.1% among 85,000;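 active = viability at or below 50% in the single dose screen; inactive = viability above 50%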;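 also: compound exposure lasted 72 h before the ATP readout; 100% = median luminescence of untreated cell-only wells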
#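 material = human LL 47 lung fibroblast cells | dosing = compounds added from tenfold dosing solution, 0.1% DMSO final | timing = overnight cell rest, 72 h compound treatment at 37 °C | measured by = CellTiter-Glo luminescence measuring cellular ATP | evaluation = % viability versus median cells-only luminescence | control set = cell-only wells, no compound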
# HUVEC prolif 384 = blocks proliferation of human endothelial cells; HUVEC proliferation, CellTiter-Glo luminescence, 72 h; active compounds read low; viability, % at 10 µM (by protocol); hit rate 1.1% among 86,000; AID 648;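 active = viability at or below 30%; inactive = viability above 30%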;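 also: 100% = median luminescence of DMSO-only cell control wells on each plate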
# Active calls of the source: *; nt = no result given. This excerpt belongs to a sample that is enriched for hits.
SMILES,HCT116 bCat-KO,PTEN del growth,H69AR growth 86K,Lung fibro prol,HUVEC prolif 384
CCCn1c(NC(=O)C2CCN(S(=O)(=O)c3cccs3)CC2)nc2ccccc21,10,8,39*,65,72
NS(=O)(=O)c1ccc(N2N=C(c3ccc(Br)cc3)CC2c2ccc(F)cc2)cc1 (centres undefined),0.7*,1.2*,nt,nt,nt
CC(=O)Nc1ccc(SCC(=O)N(CCC#N)c2ccc(C)cc2)cc1,100,96,33*,109,99
CCc1ccc2nc(SCC(=O)N3CC(=O)Nc4ccccc43)c(C#N)cc2c1,11,16,5.2*,65,32
CC(C)C[C@H](NC(=O)OC(C)(C)C)C(=O)N1CCC(C(=O)N[C@@H](Cc2ccccc2)C(=O)O)CC1,96,96,97,97,98
CCN(CC)c1ccc(-c2nn3c(-c4ccccc4OC)nnc3s2)cc1,3.3*,2.1*,12*,38*,12*
COC(=O)c1ccc2c(c1)C(C)(C)C(/C=C/c1ccc(OC)c(OC)c1OC)=[N+]2C,4.9*,0.6*,4.1*,6.5*,5.3*
Cc1ccc(NC(=O)CN(c2ccc(C)cc2)S(=O)(=O)c2cccc3nonc23)cc1,88,68,77,90,89
CCOC(=O)c1sc(NC(=O)CN(CC)CC)c(C(=O)OCC)c1C,82,76,86,92,96
Nc1nnc(-c2cc3ccccc3oc2=O)s1,75,81,95,100,87
COc1cccc(NCc2cc3c(C(C)(C)C)nn(-c4ccccc4)c3[nH]c2=O)c1,109,98,66,89,102
COc1ccc(C2=CC(c3ccc(OC)c(OC)c3)n3nnnc3N2)c(OC)c1 (centres undefined),79,72,28*,94,114
Cc1cc(C)c(S(=O)(=O)c2ccccc2)c(Cl)n1,113,95,nt,nt,nt
O=C(c1ccc(S(=O)(=O)N2CCC(c3nc4ccccc4[nH]3)CC2)cc1)N1CCOCC1,97,106,95,96,91
COc1ccc(NC(=O)CN(c2cc(C)cc(C)c2)S(=O)(=O)c2c(C)noc2C)cc1,83,79,90,91,85
Cc1ccc(C(=O)/C=C\C(=O)c2ccc(C)cc2)cc1,1.7*,1.8*,nt,nt,nt
COc1cccc(N2CCN(C3CC(=O)N(c4ccc(F)c(Cl)c4)C3=O)CC2)c1 (centres undefined),94,96,104,96,88
O=C(NCC1CCCO1)NC1(C(F)(F)F)Oc2ccccc2O1 (centres undefined),70,68,21*,78,71
Cc1cc(C)cc(OCC(=O)N2N=C(c3cccnc3)CC2(O)C(F)(F)F)c1 (centres undefined),87,85,nt,nt,nt
CCCCCn1c(N)c(-c2nc3ccccc3o2)c2c([N+](=O)[O-])nn(CC)c(=O)c21,45,73,nt,nt,nt
Cc1nn(Cc2ccc(Cl)cc2Cl)c(C)c1NC(=O)CCl,11,9,1.6*,23*,75
Cc1cc(C)c2nc(NNC(=O)c3cc(-c4cccs4)nc4ccccc34)sc2c1,6,4,nt,nt,nt
O=[N+]([O-])/C=C/c1cn(Cc2ccccc2)c2ccccc12,1.6*,1.1*,nt,nt,nt
O=c1[nH]c(N/N=C/c2ccccc2Br)nnc1-c1ccccc1,84,96,nt,nt,nt
COc1ccc(N2CCN(Cc3nc4ccccc4n3C)CC2)cc1,77,87,nt,nt,nt
SMILES,HCT116 bCat-KO,PTEN del growth,H69AR growth 86K,Lung fibro prol,HUVEC prolif 384
Cc1cc(C)n(-c2nc(NCCCO)c3c4c(sc3n2)CCCC4)n1,12,13,4.9*,79,17*
CC(C)c1nc(SCC(=O)N2CCCC2)c2ccccc2n1,72,75,29*,82,84
Cc1occc1-c1nnc(SCC(=O)NCc2cccs2)n1-c1ccc(F)cc1,91,90,69,104,29*
CC(C)N=C(NS(=O)(=O)c1ccccc1)C(Cl)(Cl)Cl,3.5*,2.0*,nt,nt,nt
O=C(c1c(O)c2ccccc2oc1=O)C1CCCCC1,96,97,54,90,83
CCOCCCN(CCC#N)S(=O)(=O)c1ccc(S(=O)(=O)N2CCCC2)cc1,96,88,92,97,104
Cc1ccc(NC(=O)CN(C)C(=O)Cn2ncc(Cl)c(Cl)c2=O)cc1,1.6*,1.0*,nt,nt,nt
COC1(OC)C(/C=C/c2ccc(Cl)cc2)C(C#N)(C#N)C1(OC)OC (centres undefined),4.2*,3.0*,-0.4*,52,7.0*
Cc1ccc(-c2nn3c(C)nnc3s2)cc1NC(=O)COc1ccc(Cl)cc1,103,102,43,69,77
CCOC(=O)N1CCN(C(=O)c2cccn3c(=O)c4cc(Cl)ccc4nc23)CC1,86,77,nt,nt,nt
CC(C)(C)C1CCc2c(sc(NC(=O)CSc3ncn[nH]3)c2C#N)C1 (centres undefined),18,17,45,67,42
COc1ccc(OC)c(/C(O)=C/C(=O)C(=O)Nc2cc(C)ccc2OC)c1,86,85,63,93,93
CCC(C)COC(=O)C(C#N)c1nc2ccccc2nc1N1CCCCC1 (centres undefined),74,76,82,98,104
CCC(OCC(O)CN1CCN(CCN2C(=O)c3cccc4cccc(c34)C2=O)CC1)c1ccccc1 (centres undefined),5.9*,9,nt,nt,nt
O=C(/C=C/c1ccoc1)c1ccccc1O,78,78,nt,nt,nt
COC(=O)c1ccc2c(c1)N(Cc1nc(-c3ccc(Cl)cc3)oc1C)C(=O)C1CCCN21 (centres undefined),nt,nt,15*,96,87
CCOc1cc2c(cc1C(C)(C)C)NC(=O)CS2,57,59,37*,89,78
O=C(NNC(=O)c1cccnc1SCc1cccc([N+](=O)[O-])c1)c1ccccn1,6.0*,10,nt,nt,nt
O=C(NNS(=O)(=O)c1ccccc1)c1ccc(S(=O)(=O)N2CCCCC2)cc1,79,92,nt,nt,nt
O=[N+]([O-])c1ccc(NC(=S)NCCc2ccc(Cl)cc2)cc1,3.5*,2.9*,nt,nt,nt
CC(=O)Nc1cc(C(F)(F)F)ccc1OCCOc1ccccc1,nt,nt,70,100,83
CC1(C)Cc2c(c(-c3ccco3)nc3sc4c(NCCN5CCOCC5)ncnc4c23)CO1,1.6*,1.4*,nt,nt,nt
CCOc1ccccc1Nc1nc(-c2sc(NC(=O)c3ccccc3)nc2C)cs1,86,74,nt,nt,nt
COC(=O)/C(=C1/Oc2cc(C)oc(=O)c2S1)C(F)(F)F,3.6*,3.2*,nt,nt,nt
O=[N+]([O-])c1ccc(N2CCN(S(=O)(=O)c3ccc4ccccc4c3)CC2)cc1NCC1CCCO1 (centres undefined),79,90,nt,nt,nt
Cn1c(=O)[nH]c(=O)c2c1nc(N1CCN(c3cccc(Cl)c3)CC1)n2CCCc1ccccc1,99,100,nt,98,93
O=C(Nc1ccc(Cl)cc1)c1cnc(-c2ccccc2)nc1-c1ccccc1,0.9*,2.7*,nt,nt,nt
CC1=CC(C)(C)N2C(=O)C3(C(C#N)=C(N)Oc4cc(O)ccc43)c3c(C)c(C)cc1c32 (centres undefined),62,47,4.4*,78,4.8*

# Source: PubChem
